Results published in ChEMBL document CHEMBL1122996, “Interactions of apomorphine with serum and tissue proteins” (J Med Chem, 1985).
Values joined by “and” are separate entries in the source; they are usually repeats but may differ in a detail not shown here. Equal values may be shown once.

What was measured:
Mus musculus [1] = species: Mus musculus; assay: Radio activity accumulation in plasma (Excreatable reactivity) on 14 days; format: functional
Method in brief: (§1)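 Male CD-1 mice (~35 g, n=10 per group) given apomorphine 30 mg/kg fortified with [3H]-apomorphine (0.153 mCi/kg) ip, either once or daily for 14 days. Sampled 24 h after the last dose: plasma from infraorbital sinus (extractable and nonextractable radioactivity) and brain regions (striatum, cerebellum, forebrain without striatum). Radioactivity expressed as µg apomorphine equivalent per mL or per g […].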

Mus musculus [2] = species: Mus musculus; assay: Radio activity accumulation in plasma (Excreatable reactivity) on day 1; format: functional; method in brief: as §1
Homo sapiens [3] = species: Homo sapiens; assay: Percentage binding to human plasma proteins was determined by measuring HPLC peak with radiochemical detection at 1.0 micro g/ml concentration in plasma; format: cell-free
Method in brief: (§2)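 Fresh plasma from fasted healthy human volunteers was spiked with 1-HCl plus [³H]-1 tracer. It was incubated 10 min at 37 °C and ultrafiltered through YMT membranes (1000g, 5 min, 37 °C). Ultrafiltrate was acidified with pH 3.0 acetate buffer containing carrier 1-HCl, argon-flushed and frozen at -15 °C. Phenyl-column HPLC was read by peak-eluate collection LSC, UV peak area, or radiochemical detection. % bound was calculated from total vs ultrafiltrate using a plasma water fraction of 0.93.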

Sus scrofa [4] = species: Sus scrofa; assay: Percentage binding to swine plasma proteins at 0.10 ug/mL concentration of the compound; format: cell-free
Method in brief: (§3)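 Plasma came from male Sprague-Dawley rats (~450 g, ether, vena cava blood, lithium heparin) or from six mature female swine (jugular catheter, heparinized). It was spiked with 1-HCl (10 ng–50 µg/mL) containing 0.5 mCi/mL [³H]-1. Samples were ultrafiltered as for human plasma, and the ultrafiltrate was analysed by HPLC peak-collection LSC. N = 4.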

Sus scrofa [5] = species: Sus scrofa; assay: Percentage binding to swine plasma proteins at 1.00 ug/mL concentration of the compound; format: cell-free; method in brief: as §3
Sus scrofa [6] = species: Sus scrofa; assay: Percentage binding to swine plasma proteins at 10.0 ug/mL concentration of the compound; format: cell-free; method in brief: as §3
Sus scrofa [7] = species: Sus scrofa; assay: Percentage binding to swine plasma proteins at 20.0 ug/mL concentration of the compound; format: cell-free; method in brief: as §3
Homo sapiens [8] = species: Homo sapiens; assay: Percentage binding to human plasma proteins was determined by collecting HPLC eluate at 0.01 micro g/ml concentration of compound 1 in plasma; format: cell-free; method in brief: as §2
Homo sapiens [9] = species: Homo sapiens; assay: Percentage binding to human plasma proteins was determined by collecting HPLC eluate at 0.10 micro g/ml concentration of compound 1 in plasma; format: cell-free; method in brief: as §2
Homo sapiens [10] = species: Homo sapiens; assay: Percentage binding to human plasma proteins was determined by collecting HPLC eluate at 10.0 micro g/ml concentration of compound 1 in plasma; format: cell-free; method in brief: as §2
Homo sapiens [11] = species: Homo sapiens; assay: Percentage binding to human plasma proteins was determined by measuring HPLC peak at 0.10 micro g/ml concentration of compound 1 in plasma; format: cell-free; method in brief: as §2
Homo sapiens [12] = species: Homo sapiens; assay: Percentage binding to human plasma proteins was determined by measuring HPLC peak at 1.00 micro g/ml concentration in plasma; format: cell-free; method in brief: as §2
Homo sapiens [13] = species: Homo sapiens; assay: Percentage binding to human plasma proteins was determined by measuring HPLC peak at 50.0 micro g/ml concentration in plasma; format: cell-free; method in brief: as §2
Sus scrofa [14] = species: Sus scrofa; assay: Percentage binding to swine plasma proteins at 5.0 ug/mL concentration of the compound; format: cell-free; method in brief: as §3
Sus scrofa [15] = species: Sus scrofa; assay: Percentage binding to swine plasma proteins at 50 ug/mL concentration of the compound; format: cell-free; method in brief: as §3
Sus scrofa [16] = species: Sus scrofa; assay: Percentage binding to swine plasma proteins a t0.01 ug/mL concentration of the compound; format: cell-free; method in brief: as §3
Sus scrofa [17] = species: Sus scrofa; assay: Percentage binding to swine plasma proteins at 100 ug/mL concentration of the compound; format: cell-free
Rattus norvegicus [18] = species: Rattus norvegicus; assay: Percentage binding to rat plasma proteins at 0.01 ug/mL concentration of the compound; format: cell-free; method in brief: as §3
Rattus norvegicus [19] = species: Rattus norvegicus; assay: Percentage binding to rat plasma proteins at 0.10 ug/mL concentration of the compound; format: cell-free; method in brief: as §3
Rattus norvegicus [20] = species: Rattus norvegicus; assay: Percentage binding to rat plasma proteins at 10.0 ug/mL concentration of the compound; format: cell-free; method in brief: as §3
Rattus norvegicus [21] = species: Rattus norvegicus; assay: Percentage binding to rat plasma proteins at 1 ug/mL concentration of the compound; format: cell-free; method in brief: as §3
Rattus norvegicus [22] = species: Rattus norvegicus; assay: Percentage binding to rat plasma proteins at 50.0 ug/mL concentration of the compound; format: cell-free; method in brief: as §3
Albumin [23] = molecular target: T1, Albumin (Bos taurus, UniProt P02769); assay: Covalent binding of compound to serum albumin after 1 hr when the level of [8,9-3H2]-1is 2.0 dpm *10e6; settings: cattle
T1 sequence (P02769 whole entry): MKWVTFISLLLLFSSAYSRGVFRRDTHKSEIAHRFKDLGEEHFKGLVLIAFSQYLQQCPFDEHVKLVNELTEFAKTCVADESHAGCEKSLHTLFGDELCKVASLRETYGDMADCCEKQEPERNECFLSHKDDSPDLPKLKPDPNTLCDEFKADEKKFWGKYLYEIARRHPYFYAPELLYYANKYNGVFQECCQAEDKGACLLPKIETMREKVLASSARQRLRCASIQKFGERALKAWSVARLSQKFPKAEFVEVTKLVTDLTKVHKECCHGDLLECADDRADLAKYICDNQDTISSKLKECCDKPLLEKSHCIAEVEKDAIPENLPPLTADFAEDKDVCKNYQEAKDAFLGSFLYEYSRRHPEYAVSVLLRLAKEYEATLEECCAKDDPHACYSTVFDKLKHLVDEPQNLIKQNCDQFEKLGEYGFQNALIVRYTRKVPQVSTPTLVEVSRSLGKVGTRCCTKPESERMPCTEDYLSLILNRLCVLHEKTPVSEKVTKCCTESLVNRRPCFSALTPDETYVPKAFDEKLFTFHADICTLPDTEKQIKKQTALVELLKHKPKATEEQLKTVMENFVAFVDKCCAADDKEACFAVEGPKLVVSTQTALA
Method in brief: (§4)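 BSA (32 mg) with 2 mg apomorphine HCl hemihydrate plus tritiated [8,9-3H2]apomorphine at the level stated, in pH 7.4 phosphate buffer, 2.1 mL total, incubated 1 h. Incubates were extracted twice with ethyl acetate. Protein-bound radioactivity was measured by LSC after one of three workups: perchloric acid precipitation with repeated trifluoroacetic acid-ethanol washes; Sephadex G-25 gel filtration in 1% sodium lauryl sulfate buffer; or 4-day dialysis.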

Albumin [24] = molecular target: T1, Albumin; assay: Covalent binding of compound to serum albumin after 1 hr when the level of [8,9-3H2]-1is 2.0 dpm *10e6 expressed as mol of drug/mol of serum albumin; settings: cattle; method in brief: as §4
Albumin [25] = molecular target: T1, Albumin; assay: Covalent binding of compound to serum albumin after 1 hr when the level of [8,9-3H2]-1is 2.2 dpm *10e6; settings: cattle; method in brief: as §4
Albumin [26] = molecular target: T1, Albumin; assay: Covalent binding of compound to serum albumin after 1 hr when the level of [8,9-3H2]-1is 2.3 dpm *10e6; settings: cattle; method in brief: as §4
Albumin [27] = molecular target: T1, Albumin; assay: Covalent binding of compound to serum albumin after 1 hr when the level of [8,9-3H2]-1is 2.3 dpm *10e6 expressed as mol of drug/mol of BSA; settings: cattle; method in brief: as §4
Albumin [28] = molecular target: T1, Albumin; assay: (§5) Covalent binding of compound to serum albumin after 1 hr when the level of [8,9-3H2]-1is 2.6 dpm *10e6; settings: cattle; method in brief: as §4
Albumin [29] = molecular target: T1, Albumin; assay: Covalent binding of compound to serum albumin after 1 hr when the level of [8,9-3H2]-1is 2.6 dpm *10e6 expressed as mol of drug/mol of serum albumin; settings: cattle; method in brief: as §4
Albumin [30] = molecular target: T1, Albumin; assay: as §5; settings: cattle; method in brief: as §4; remark: listed apart in the source
Albumin [31] = molecular target: T1, Albumin; assay: Covalent binding of compound to serum albumin after 1 hr when the level of [8,9-3H2]-1is 2.7 dpm *10e6; settings: cattle; method in brief: as §4
Albumin [32] = molecular target: T1, Albumin; assay: Covalent binding of compound to serum albumin after 1 hr when the level of [8,9-3H2]-1is 2.7 dpm *10e6 expressed as mol of drug/mol of serum albumin; settings: cattle; method in brief: as §4
Mus musculus [33] = species: Mus musculus; assay: Percentage of covalently bound total in forebrain without striatum of mouse; format: functional
Method in brief: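 Male CD-1 mice (~35 g, n=10) given apomorphine 30 mg/kg with [3H]-apomorphine (0.153 mCi/kg) ip daily for 14 days, killed 24 h after the last dose. Plasma from infraorbital sinus; brain split into striatum, cerebellum, forebrain without striatum. Protein-bound radioactivity expressed as µg/g protein (albumin equivalent; plasma µg/mL) and as % of total tissue radioactivity.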

Mus musculus [34] = species: Mus musculus; assay: Ratio of accumulation of radioactivity from 14 to 1 day in extractable reactivity in plasma; format: functional
Method in brief: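 Male CD-1 mice (~35 g, 10 per group) received 1 at 30 mg/kg ip with [³H]-1 (0.153 mCi/kg), once or daily for 14 days, with free access to food and water. At 24 h after the last dose, plasma (infraorbital sinus), brain regions, kidney, liver and GI tract were taken for radioactivity counting. The accumulation ratio is radioactivity after 14 doses divided by radioactivity after 1 dose.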

Albumin [35] = molecular target: T1, Albumin; assay: Covalent binding of compound to serum albumin after 1 hr when the level of [8,9-3H2]-1is 2.2 dpm *10e6 expressed as mol of drug/mol of serum albumin; settings: cattle; method in brief: as §4

`CN1CCc2cccc3c2[C@H]1Cc1ccc(O)c(O)c1-3` [APOMORPHINE] was tested, and the Accumulation (Mus musculus [1]) was 1.42 µg/mL, the Accumulation (Mus musculus [2]) was 0.561 µg/mL and the Binding (Homo sapiens [3]) was 94.9%. The Binding (Sus scrofa [4]) was 93%, the Binding (Sus scrofa [5]) was 93.5% and the Binding (Sus scrofa [6]) was 86.8%. For the same molecule, the Binding (Sus scrofa [7]) was 86.2%, the Binding (Homo sapiens [8]) was 96.8% and the Binding (Homo sapiens [9]) was 97.8%. For the same molecule, the Binding (Homo sapiens [10]) was 95.3% and 96.9%, the Binding (Homo sapiens [11]) was 96.6% and the Binding (Homo sapiens [12]) was 96.6%. It also gave a Binding (Homo sapiens [13]) of 94.9%, a Binding (Sus scrofa [14]) of 90.4% and a Binding (Sus scrofa [15]) of 87%. The Binding (Sus scrofa [16]) was 94.8%, the Binding (Sus scrofa [17]) was 85.7% and the Binding (Rattus norvegicus [18]) was 91.3%. For the same molecule, the Binding (Rattus norvegicus [19]) was 90.4%, the Binding (Rattus norvegicus [20]) was 90.7% and the Binding (Rattus norvegicus [21]) was 90.4%. The Binding (Rattus norvegicus [22]) was 89.1%, the Binding (Albumin [23]) was 4848 dpm mg-1 and the Binding (Albumin [24]) was 3 M of drug (M of BSA)-1. For the same molecule, the Binding (Albumin [25]) was 3850 dpm mg-1, the Binding (Albumin [26]) was 6215 dpm mg-1 and the Binding (Albumin [27]) was 3.4 M of drug (M of BSA)-1. The Binding (Albumin [28]) was 8238 dpm mg-1 and 9938 dpm mg-1, the Binding (Albumin [29]) was 4 M of drug (M of BSA)-1 and 4.8 M of drug (M of BSA)-1 and 4.4 M of drug (M of BSA)-1 and the Binding (Albumin [30]) was 9063 dpm mg-1. For the same molecule, the Binding (Albumin [31]) was 8465 dpm mg-1 and 12693 dpm mg-1, the Binding (Albumin [32]) was 4 M of drug (M of BSA)-1 and 5.9 M of drug (M of BSA)-1 and the Binding (Mus musculus [33]) was 1.62%. The Ratio (Mus musculus [34]) was 2.6 and the Binding (Albumin [35]) was 2.1 M of drug (M of BSA)-1.
